Only some compounds are listed: those with a hit (about 1.2% of all), similar ones and a draw of the others.
Diaphorase act: activates diaphorase or chemically reduces, flagging diaphorase assay artifacts. Diaphorase/resazurin coupled assay, resorufin fluorescence, 16 min; stronger effect = higher value; 1 = vehicle wells, 0 = NADH-free wells. activation factor at 20 µM. actives 0.005% (n = 190,000). AID 1229;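 active means diaphorase activity raised at least twofold by the compound at 20 µM; inactive means activation factor below 2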
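Assay system: Purified diaphorase enzyme from Clostridium kluyveri | Amount: Enzyme 0.07 U/mL final | Dosing: Compound 20 µM once, DMSO 1% | Timing: 16 min reaction at room temperature | Detection: Fluorescence, excitation 544 nm and emission 590 nm | Evaluation: Higher resorufin formation from activation or reduction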
HKDC1 inhibitor: HKDC1 (human) hexokinase inhibition; Q2TB90; recombinant HKDC1, G6PDH/diaphorase resazurin coupled fluorescence; AID 493160; actives 0.16% (n = 340,000); inhibition, % at 20 µM;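 active means inhibition above about 35% when tested at 20 µM, limit read from the data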;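 further: plate controls were DMSO wells with enzyme for no effect and DMSO wells lacking enzyme for full effect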
Target sequence (Q2TB90 whole entry, looked up): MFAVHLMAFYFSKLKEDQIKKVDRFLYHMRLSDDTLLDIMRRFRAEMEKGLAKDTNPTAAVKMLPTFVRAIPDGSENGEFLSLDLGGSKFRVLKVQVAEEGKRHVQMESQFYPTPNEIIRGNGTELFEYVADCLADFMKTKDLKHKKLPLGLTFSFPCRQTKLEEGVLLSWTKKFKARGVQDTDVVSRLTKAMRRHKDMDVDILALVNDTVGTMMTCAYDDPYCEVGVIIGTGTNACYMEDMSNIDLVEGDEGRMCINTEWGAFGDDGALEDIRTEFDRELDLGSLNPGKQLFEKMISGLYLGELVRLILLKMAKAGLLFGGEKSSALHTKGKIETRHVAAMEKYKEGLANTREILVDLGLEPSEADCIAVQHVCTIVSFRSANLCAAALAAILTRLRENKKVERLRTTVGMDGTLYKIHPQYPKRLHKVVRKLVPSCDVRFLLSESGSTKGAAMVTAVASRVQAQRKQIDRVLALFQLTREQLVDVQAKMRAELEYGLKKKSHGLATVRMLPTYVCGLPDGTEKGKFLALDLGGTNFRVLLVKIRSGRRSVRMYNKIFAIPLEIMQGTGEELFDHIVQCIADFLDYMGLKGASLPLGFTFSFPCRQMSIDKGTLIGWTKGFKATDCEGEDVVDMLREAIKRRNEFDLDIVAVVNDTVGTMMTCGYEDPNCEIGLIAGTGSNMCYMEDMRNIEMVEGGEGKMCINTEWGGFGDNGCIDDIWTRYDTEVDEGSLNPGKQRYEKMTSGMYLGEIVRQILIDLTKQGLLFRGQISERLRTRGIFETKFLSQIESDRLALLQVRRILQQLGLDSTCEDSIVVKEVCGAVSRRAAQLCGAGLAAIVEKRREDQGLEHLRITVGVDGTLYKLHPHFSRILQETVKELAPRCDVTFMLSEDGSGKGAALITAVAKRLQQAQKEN
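Assay system – recombinant HKDC1 (HK5) hexokinase enzyme, produced in-house · Input – HKDC1 at 5 µg/mL · Reagent – glucose plus 1 mM ATP as hexokinase substrates · Timing – 90 min reaction incubation at room temperature, dark · Measured by – G6PDH/diaphorase-coupled fluorescence, 1 mM NADP, 100 µM resazurin, 525/613 nm · Benchmarks – DMSO-enzyme wells negative, buffer-substituted wells positive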
PfGluPho inh: PfG6PD (Plasmodium falciparum) enzyme inhibition | actives 0.78% (n = 350,000) | PfGluPho enzyme, NADPH resazurin-diaphorase fluorescence | inhibition, % at 20 µM | AID 504690;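 active means inhibition reaching at least a set limit at 20 µM in the primary screen, cut at about 59% in these data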;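 further: 0% = DMSO wells with substrate and 100% = DMSO wells lacking glucose-6-phosphate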
Diaph inh CS: diaphorase inhibition or chemical oxidation counter-screen. actives 0.69% (n = 190,000). inhibition, % at 20 µM. diaphorase resazurin-to-resorufin fluorescence, NADH, 16 min; bacterial (C. kluyveri) enzyme, not human;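 active means primary screen inhibition at 20 µM above a set limit, cut at about 50% in these data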;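 further: plate controls were DMSO with full reaction for no effect and wells lacking NADH for full effect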
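System: Diaphorase enzyme from Clostridium kluyveri | Amount: Enzyme working solution with 0.14 U/mL diaphorase | Benchmarks: No-NADH positive control and DMSO neutral control | Signal: Fluorescence of resorufin formed from resazurin, Ex 544/Em 590 nm | Schedule: 16-min room-temperature incubation before reading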
G6PDH CS: inhibits Leuconostoc G6PDH, flagging false hits in G6PDH-based assays; Purified L. mesenteroides G6PDH, diaphorase/resazurin coupled fluorescence, 45 min; inhibition, % at 5 µM; actives 0.12% (n = 200,000); AID 1020; in the data active means inhibition above about 50%
PfG6PD confirm: confirmation of Plasmodium falciparum G6PD inhibitors. recombinant PfGluPho, NADPH-diaphorase-resazurin fluorescence. AID 504753. inhibition, % at 20 µM. actives 34% (n = 2,400). shares compounds with PfGluPho inh;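 active means inhibition of at least 50% at 20 µM in any single replicate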;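 further: 0% = DMSO with substrate and 100% = DMSO lacking glucose-6-phosphate substrate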
Diaph ctr 10uM: inhibits diaphorase or oxidizes, flagging false PfG6PD hits; shares compounds with PfGluPho inh; actives 39% (n = 820); inhibition, % at 20 µM; diaphorase-coupled resazurin reduction, fluorescence, NADPH 10 uM; AID 504862;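 active means average inhibition reaching 50% or more with the compound at 20 µM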;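 further: resorufin red fluorescence formed as diaphorase reduces resazurin using NADPH; 0% = DMSO with enzyme and 100% = DMSO without enzyme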
Diaphorase 30uM: counter-screen for P. falciparum G6PD inhibitors: diaphorase inhibitors, oxidizers; inhibition, % at 20 µM; actives 29% (n = 820); Diaphorase/resazurin coupled assay, resorufin fluorescence, 30 uM NADPH; shares compounds with PfGluPho inh;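 active means inhibition averaging 50% or more, tested at 20 µM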;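 further: 0% = DMSO with enzyme and 100% = DMSO wells lacking diaphorase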
Active calls of the source: *; . = no result shown.

SMILES	Diaphorase act	HKDC1 inhibitor	PfGluPho inh	Diaph inh CS	G6PDH CS	PfG6PD confirm	others
COc1ccc(CNC(=O)Cn2cnc3c(NCc4ccccc4)ncnc32)cc1	.	-5	-4	.	.	.
CCC(CO)[n+]1c(C)cc(/C=C2\Sc3ccccc3N2Cc2ccccc2)cc1C (configuration not stated)	0.8	5	74*	16	-30	54*	Diaph ctr 10uM=24;Diaphorase 30uM=31
O=C(O)c1ccccc1-c1cn2cc(Cl)ccc2n1	0.9	-10	8	7	6	.
Cc1cc(-n2c(C)cc(C(=O)COc3ccc4ccc(=O)oc4c3)c2C)no1	0.8	-2	89*	21	0	39
CN(C)c1cccc2cccc(N(C)C)c12	.	7	9	.	.	.
CC(=O)Oc1ccc(-c2csc(Nc3ccc(S(N)(=O)=O)cc3)n2)cc1	.	-8	62*	.	14	11
OC(c1ccccc1)(c1ccccc1)c1nccn1-c1ccccc1	.	-6	9	.	.	.
Cc1ccc(/C=C2/SC(=S)N(CCC(=O)N3CCOCC3)C2=O)cc1	.	0	-16	.	.	.
O=C(NNc1nc2ccccc2s1)c1ccc(F)cc1	0.9	-14	3	9	1	.
C/C(Cn1nnc([N+](=O)[O-])n1)=N\NC(=O)c1ccc(Cl)c(Cl)c1	0.9	9	83*	6	10	77*	Diaph ctr 10uM=45;Diaphorase 30uM=34
COc1ccccc1NS(=O)(=O)c1cc(NC(=O)C(C)C)ccc1N1CCCCC1	0.8	-2	61*	19	4	18
C[C@@H]1CN([C@H](C)CO)C(=O)CCCn2nncc2CO[C@H]1CN(C)Cc1ccc2c(c1)OCCO2	.	.	6	.	.	.
COC(=O)c1c(NC(=O)c2ccc([N+](=O)[O-])o2)sc2c1CCN(C(C)C)C2	.	18	68*	.	.	20
O=C(Nc1ccccn1)N1CCOCC1	1	-9	-5	3	7	.
NC(=S)NN=Cc1nccc2c(C(F)(F)F)cccc12	.	.	17	.	.	.
CC(=O)Nc1ccc2ccccc2c1	0.8	4	2	20	10	.
CN(O)/C=c1/ccc2c(n1)C(=O)C=CC=2	0.3	11	68*	69*	58*	58*	Diaph ctr 10uM=-18;Diaphorase 30uM=-12
O=c1nc2n(c3ccccc13)Cc1ccccc1-2	0.9	.	.	10	4	.
Clc1ccc(-c2nc(CSc3ccccn3)cs2)cc1	.	.	14	.	.	.
Cc1ccc(/C=C2\C(=O)ON=C2c2ccccc2)o1	0.8	-5	9	19	4	.
COc1ccccc1C(=O)Nc1ccc2ccccc2c1	.	3	41	.	.	.
COC(=O)c1sccc1NC(=O)Nc1ccccc1OC	.	-7	48	.	.	.
CCC(C)(C)C1CCC2(CC1)NC(=O)N(CC(=O)N1CCN(c3ccccc3OC)CC1)C2=O (configuration not stated)	.	.	-1	.	.	.
CCOc1ccc(S(=O)(=O)N2CC(=O)Nc3ccccc32)cc1	.	-2	7	.	.	.
Cc1[nH]c(=S)c(C#N)c(C)c1C(=O)Nc1ccccc1	0.9	-6	62*	14	2	37
SMILES	Diaphorase act	HKDC1 inhibitor	PfGluPho inh	Diaph inh CS	G6PDH CS	PfG6PD confirm	others
Cc1c(C(=O)Nc2ccncc2)sc2nc(-c3ccccc3)cn12	0.9	-3	78*	13	-12	24
O=C(Cn1sc2ccccc2c1=O)Nc1ccc(Cl)cc1	.	.	125*	.	.	96*	Diaph ctr 10uM=-30;Diaphorase 30uM=2
Cc1nnc(N/N=C/c2ccc(-c3ccccc3F)o2)n1N	0.9	0	67*	5	8	56*	Diaph ctr 10uM=22;Diaphorase 30uM=20
O=C(Nc1ncc([N+](=O)[O-])s1)c1cccc([N+](=O)[O-])c1	.	2	103*	.	.	89*	Diaph ctr 10uM=77*;Diaphorase 30uM=69*
Cc1cc(C)n2cc(CSc3nnnn3-c3ccccc3)nc2n1	1	3	7	1	5	.
O=C(Sc1n[nH]c(=O)[nH]c1=O)c1ccccc1	.	1	111*	.	.	93*	Diaph ctr 10uM=-8;Diaphorase 30uM=-9
COCCSc1nnc(NC(=O)c2ccc3c(c2)OCO3)s1	1.1	-7	71*	-6	3	34
O=C1C=C(c2n[nH]nc2-c2ccccc2)C[C@@H](c2ccc(F)cc2)C1	.	.	15	.	.	.
c1cncc(-c2nnc(-c3cccnc3)nn2)c1	1	12	77*	3	32	31
CCC(=O)OCOc1ccc(/C=C2/CCC(CN(C)C)C2=O)cc1 (configuration not stated)	.	2	84*	.	.	56*	Diaph ctr 10uM=-33;Diaphorase 30uM=-23
Cn1ncc(Cl)c1C(=O)N/N=C/c1cccc(OC2CSC2)c1	1	4	109*	3	0	85*	Diaph ctr 10uM=76*;Diaphorase 30uM=64*
COc1cc(O)c(NC(C)=O)c2nonc12	0.4	4	64*	63*	22	43
Oc1ccc(N=Nc2c(O)ccc3ccccc23)cc1	0.7	12	26	26	-16	.
CC(C)S(=O)(=O)c1csc(NC(=O)Nc2cc(Cl)ccc2Cl)c1Cl	.	3	86*	.	.	4
CCC(=O)N1CCN(c2ccc(NC(=O)c3cc4ccccc4o3)cc2Cl)CC1	0.8	1	118*	23	-35	84*	Diaph ctr 10uM=72*;Diaphorase 30uM=61*
C(=N\NC1=Nc2cccc3cccc1c23)/c1ccccc1	0.9	13	66*	9	-2	10
CC(=O)N(Cc1ccc(F)cc1)C1=C(NCc2ccccc2)C(=O)c2ccccc2C1=O	0.7	29	71*	34	51*	46
CCOc1cccc(CNc2ccc(O)cc2)c1OCc1ccc(Cl)cc1Cl	0.7	17	69*	30	5	26
S=C(NNC(=S)Nc1ccc(Cl)cc1)NNc1ccccc1	.	.	73*	.	.	26
CNC(=S)N/N=C/c1c2ccccc2c(Cl)c2ccccc12	.	-2	22	.	.	.
COCCN1C=C2C(=O)C(C)(OC(=O)CCc3ccccc3)C(=O)C=C2C=C1c1ccc(C#N)cc1 (configuration not stated)	.	25	62*	.	.	22
CCn1c(SCC(=O)Nc2ccc3c(c2)OCO3)nnc1-c1cnccn1	0.9	-2	83*	6	1	46
CC(C)Cn1c([N+](=O)[O-])nc2c1c(=O)[nH]c(=O)n2C	.	15	71*	.	.	55*	Diaph ctr 10uM=36;Diaphorase 30uM=37
Cc1ccc(NNS(=O)(=O)c2ccc(C)cc2)cc1	0.8	-4	99*	20	9	54*	Diaph ctr 10uM=30;Diaphorase 30uM=-6
COc1cccc(C(=O)Nc2nnc(-c3ccccc3)s2)c1OC	.	0	-20	.	.	.
Cn1nc(C(=O)N2CCN(c3ccccn3)CC2)c2ccccc2c1=O	.	3	-14	.	.	.

Source: PubChem (Sanford-Burnham Center for Chemical Genomics)
